ChEMBL document CHEMBL2029249, “N-Methyl-3-(tetrahydro-2H-pyran-4-yl)-2,3,4,9-tetrahydro-1H-carbazole-6-carboxamides as a novel class of cannabinoid receptors agonists with low CNS penetration” (Bioorg Med Chem Lett, 2012)
Converted amounts (≈) assume the structure as drawn.

Experiments:
[1] = target: Voltage-gated inwardly rectifying potassium channel KCNH2 (Homo sapiens, UniProt Q12809)
[2] = Intrinsic clearance in human liver microsomes at 1 uM in presence of NADPH; assay type: ADME, Microsome; details: read-out: CLH
[3] = Thermodynamic solubility of the compound at pH 7.4; details: buffer
[4] = Apparent permeability from apical to basal side of human Caco2 cells at 10 uM; details: Caco-2
[5] = Ratio of drug level in brain to plasma in rat by microdialysis assay
[6] = target: T1, Cannabinoid receptor 1 (Homo sapiens, UniProt P21554); experiment: Agonist activity at human CB1 receptor expressed in HEK293 cells assessed as [35S]GTPgamma binding relative to WIN55212-2; assay type: functional, cell-based
Method in brief: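 GTPγ35S binding on membranes from HEK293 EBNA cells stably transfected with cloned human CB1; Emax relative to WIN55,212-2 as reference agonist; means of at least three measurements.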

[7] = target: T1, Cannabinoid receptor 1; experiment: Agonist activity at human CB1 receptor expressed in HEK293 cells assessed as [35S]GTPgamma binding; assay type: functional, cell-based
[8] = target: T1, Cannabinoid receptor 1; experiment: Displacement of [3H]CP55940 from human CB1 receptor expressed in HEK293 cells; assay type: cell-based
[9] = target: Cannabinoid receptor 2 (Homo sapiens, UniProt P34972); experiment: Binding affinity to human CB2 receptor
[10] = Plasma protein binding in Sprague-Dawley rat; assay type: ADME, cell-free; details: read-out: PPB (converted)
[11] = Tmax in Sprague-Dawley rat at 9 umol/kg, po; assay type: ADME, organism-based; details: in vivo
[12] = tested on: Plasma; experiment: Plasma concentration in rat carrageenan inflammatory pain model at 10 umol/kg, sc; assay type: ADME, cell-free
Method in brief: (§1)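 Rats in carrageenan inflammatory pain model dosed sc at 10, 30 or 100 µmol/kg; total plasma and brain levels by protein precipitation with ACN (brain homogenised first), centrifugation 9000g, 30 min, 4 °C, then reversed-phase LC-electrospray MS/MS against a serial-dilution calibration curve.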

[13] = tested on: Rattus norvegicus; experiment: Analgesic activity in sc dosed rat assessed as reversal of carrageenan-induced heat hyperalgesia; assay type: functional, organism-based
Method in brief: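 Rat carrageenan inflammatory pain model; reversal of heat hyperalgesia after subcutaneous dosing at 10, 30 and 100 µmol/kg.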

[14] = Clearance in Sprague-Dawley rat at 2 umol/kg, iv; assay type: ADME, organism-based; details: in vivo
[15] = tested on: Plasma; experiment: Plasma concentration in rat carrageenan inflammatory pain model at 30 umol/kg, sc; assay type: ADME, cell-free
Method in brief: as §1

[16] = tested on: Brain; experiment: Drug uptake in carrageenan inflammatory pain model of rat brain at 10 to 100 umol/kg, sc; assay type: ADME, organism-based; details: in vivo
Method in brief: as §1

[17] = Terminal half life in Sprague-Dawley rat at 2 umol/kg, iv; assay type: ADME, organism-based; details: in vivo, read-out: beta t1/2 (converted)
[18] = Cmax in Sprague-Dawley rat at 9 umol/kg, po; assay type: ADME, organism-based; parameters: dose 9 umol/kg, route oral; details: in vivo
[19] = Volume of distribution at steady state in Sprague-Dawley rat at 2 umol/kg, iv; assay type: ADME, organism-based; details: in vivo, read-out: Vdss
[20] = target: Cytochrome P450 2D6 (Homo sapiens, UniProt P10635); experiment: Inhibition of CYP2D6 in human liver microsomes; assay type: ADME, Microsome
[21] = tested on: Plasma; experiment: Plasma concentration in rat carrageenan inflammatory pain model at 100 umol/kg, sc; assay type: ADME, cell-free
Method in brief: as §1

[22] = Oral bioavailability in Sprague-Dawley rat at 9 umol/kg; assay type: ADME, organism-based; details: in vivo
[23] = target: Cytochrome P450 3A4 (Homo sapiens, UniProt P08684); experiment: Inhibition of CYP3A4 in human liver microsomes; assay type: ADME, Microsome
[24] = target: T2, Cytochrome P450 1A2 (Homo sapiens, UniProt P05177); experiment: Inhibition of CYP1A2 in human liver microsomes; assay type: ADME, Microsome
T2 sequence (P05177 whole entry): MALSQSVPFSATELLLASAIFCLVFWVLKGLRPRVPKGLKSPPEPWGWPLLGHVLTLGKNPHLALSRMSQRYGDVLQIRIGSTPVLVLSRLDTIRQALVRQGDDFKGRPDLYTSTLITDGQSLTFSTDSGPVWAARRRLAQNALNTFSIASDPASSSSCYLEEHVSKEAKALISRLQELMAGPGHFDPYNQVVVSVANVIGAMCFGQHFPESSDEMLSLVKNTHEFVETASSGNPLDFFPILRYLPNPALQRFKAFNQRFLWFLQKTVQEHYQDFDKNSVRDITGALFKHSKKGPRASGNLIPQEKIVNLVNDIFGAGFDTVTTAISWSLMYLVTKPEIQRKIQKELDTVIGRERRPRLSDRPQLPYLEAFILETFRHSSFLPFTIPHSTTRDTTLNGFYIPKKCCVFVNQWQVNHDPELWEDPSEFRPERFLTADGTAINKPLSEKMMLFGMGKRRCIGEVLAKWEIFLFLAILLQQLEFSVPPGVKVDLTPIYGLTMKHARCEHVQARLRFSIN

[25] = Intrinsic clearance in rat liver microsomes; assay type: ADME, Microsome; details: read-out: CLH
Method in brief: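 Rat liver microsomes; intrinsic clearance expressed per mg microsomal protein.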

[26] = target: Cytochrome P450 2C9 (Homo sapiens, UniProt P11712); experiment: Inhibition of CYP2C9 in human liver microsomes; assay type: ADME, Microsome
[27] = target: Cytochrome P450 2C19 (Homo sapiens, UniProt P33261); experiment: Inhibition of CYP2C19 in human liver microsomes; assay type: ADME, Microsome
Method in brief: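 IC50 determined in human liver microsomes as part of a five-isoform panel (CYP1A2, CYP2C9, CYP2C19, CYP2D6, CYP3A4) to assess drug-interaction potential.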

Sequence of Voltage-gated inwardly rectifying potassium channel KCNH2 (Q12809 whole entry): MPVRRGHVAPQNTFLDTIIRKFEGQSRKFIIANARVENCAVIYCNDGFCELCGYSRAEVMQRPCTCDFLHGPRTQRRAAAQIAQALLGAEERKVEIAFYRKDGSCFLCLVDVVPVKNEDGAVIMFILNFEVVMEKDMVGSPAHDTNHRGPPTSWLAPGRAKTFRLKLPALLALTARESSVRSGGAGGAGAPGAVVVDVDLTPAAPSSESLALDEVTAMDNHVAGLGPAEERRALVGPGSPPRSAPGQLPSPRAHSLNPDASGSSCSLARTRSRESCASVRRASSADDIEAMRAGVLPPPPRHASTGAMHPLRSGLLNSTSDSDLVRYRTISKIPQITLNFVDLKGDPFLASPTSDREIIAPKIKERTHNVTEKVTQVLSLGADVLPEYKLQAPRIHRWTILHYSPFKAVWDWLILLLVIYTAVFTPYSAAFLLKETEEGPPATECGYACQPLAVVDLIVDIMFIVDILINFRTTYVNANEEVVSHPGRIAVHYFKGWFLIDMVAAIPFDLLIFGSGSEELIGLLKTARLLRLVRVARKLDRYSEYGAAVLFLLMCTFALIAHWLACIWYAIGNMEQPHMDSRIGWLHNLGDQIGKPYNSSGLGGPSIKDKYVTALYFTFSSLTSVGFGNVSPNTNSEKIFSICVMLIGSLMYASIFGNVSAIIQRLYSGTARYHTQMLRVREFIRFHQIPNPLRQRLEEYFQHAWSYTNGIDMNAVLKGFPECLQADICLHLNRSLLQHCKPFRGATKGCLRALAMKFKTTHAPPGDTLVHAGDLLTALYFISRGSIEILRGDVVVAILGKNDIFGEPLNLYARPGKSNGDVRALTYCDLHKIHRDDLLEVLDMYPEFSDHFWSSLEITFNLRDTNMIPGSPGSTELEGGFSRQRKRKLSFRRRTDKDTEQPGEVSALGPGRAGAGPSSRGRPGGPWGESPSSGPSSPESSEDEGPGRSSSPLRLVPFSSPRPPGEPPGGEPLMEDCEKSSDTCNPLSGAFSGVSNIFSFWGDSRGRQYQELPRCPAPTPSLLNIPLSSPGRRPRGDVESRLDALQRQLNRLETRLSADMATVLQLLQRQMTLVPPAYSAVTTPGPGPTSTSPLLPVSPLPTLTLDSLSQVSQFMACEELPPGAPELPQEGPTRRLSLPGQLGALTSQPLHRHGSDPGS
T1 sequence (P21554 whole entry): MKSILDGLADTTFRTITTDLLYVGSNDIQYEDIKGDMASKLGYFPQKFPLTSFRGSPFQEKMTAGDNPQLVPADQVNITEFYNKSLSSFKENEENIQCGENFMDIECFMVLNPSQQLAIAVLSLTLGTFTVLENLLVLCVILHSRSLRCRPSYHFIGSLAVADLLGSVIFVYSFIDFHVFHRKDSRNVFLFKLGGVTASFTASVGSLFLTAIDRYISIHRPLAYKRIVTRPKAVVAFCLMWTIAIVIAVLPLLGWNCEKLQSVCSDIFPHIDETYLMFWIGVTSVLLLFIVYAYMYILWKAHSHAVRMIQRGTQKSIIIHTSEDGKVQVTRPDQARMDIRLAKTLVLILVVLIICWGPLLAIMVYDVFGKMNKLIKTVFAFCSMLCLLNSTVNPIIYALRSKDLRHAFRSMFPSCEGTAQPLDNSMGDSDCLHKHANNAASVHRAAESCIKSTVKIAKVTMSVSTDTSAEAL
Sequence of Cannabinoid receptor 2 (P34972 whole entry): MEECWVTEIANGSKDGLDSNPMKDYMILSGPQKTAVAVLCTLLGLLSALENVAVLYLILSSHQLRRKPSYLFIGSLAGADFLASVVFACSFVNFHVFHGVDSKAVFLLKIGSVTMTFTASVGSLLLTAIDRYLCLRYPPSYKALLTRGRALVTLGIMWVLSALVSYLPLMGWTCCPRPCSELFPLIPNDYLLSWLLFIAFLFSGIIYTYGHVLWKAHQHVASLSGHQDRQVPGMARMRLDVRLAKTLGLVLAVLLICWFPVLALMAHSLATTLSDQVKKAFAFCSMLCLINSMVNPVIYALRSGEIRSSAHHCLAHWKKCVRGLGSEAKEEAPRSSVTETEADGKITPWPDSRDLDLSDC
Sequence of Cytochrome P450 2C19 (P33261 whole entry, canonical isoform): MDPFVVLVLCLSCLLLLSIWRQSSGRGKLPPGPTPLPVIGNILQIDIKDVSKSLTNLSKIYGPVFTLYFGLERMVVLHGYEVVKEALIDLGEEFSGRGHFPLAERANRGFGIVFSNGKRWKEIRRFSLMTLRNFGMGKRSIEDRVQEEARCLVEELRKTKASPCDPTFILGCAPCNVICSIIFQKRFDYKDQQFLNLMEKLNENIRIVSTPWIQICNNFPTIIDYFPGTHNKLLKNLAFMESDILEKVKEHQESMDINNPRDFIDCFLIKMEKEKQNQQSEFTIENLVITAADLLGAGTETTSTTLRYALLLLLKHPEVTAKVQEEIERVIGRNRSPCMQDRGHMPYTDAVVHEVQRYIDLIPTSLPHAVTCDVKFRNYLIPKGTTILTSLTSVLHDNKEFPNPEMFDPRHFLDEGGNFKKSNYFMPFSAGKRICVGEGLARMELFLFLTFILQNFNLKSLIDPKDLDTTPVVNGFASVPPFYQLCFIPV
Sequence of Cytochrome P450 2C9 (P11712 whole entry): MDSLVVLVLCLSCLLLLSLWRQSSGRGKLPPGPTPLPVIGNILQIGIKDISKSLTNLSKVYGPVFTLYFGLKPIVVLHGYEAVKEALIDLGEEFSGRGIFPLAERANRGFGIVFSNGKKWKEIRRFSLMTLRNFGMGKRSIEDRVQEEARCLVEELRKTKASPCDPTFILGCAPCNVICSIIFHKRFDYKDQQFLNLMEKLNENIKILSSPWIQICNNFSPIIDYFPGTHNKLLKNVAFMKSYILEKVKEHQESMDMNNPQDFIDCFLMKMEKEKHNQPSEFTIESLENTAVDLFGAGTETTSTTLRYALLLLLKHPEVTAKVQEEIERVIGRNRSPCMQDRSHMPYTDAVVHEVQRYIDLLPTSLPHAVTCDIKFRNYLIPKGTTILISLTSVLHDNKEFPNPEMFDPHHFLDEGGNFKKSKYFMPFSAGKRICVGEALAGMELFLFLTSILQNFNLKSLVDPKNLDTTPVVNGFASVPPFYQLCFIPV
Sequence of Cytochrome P450 3A4 (P08684 whole entry): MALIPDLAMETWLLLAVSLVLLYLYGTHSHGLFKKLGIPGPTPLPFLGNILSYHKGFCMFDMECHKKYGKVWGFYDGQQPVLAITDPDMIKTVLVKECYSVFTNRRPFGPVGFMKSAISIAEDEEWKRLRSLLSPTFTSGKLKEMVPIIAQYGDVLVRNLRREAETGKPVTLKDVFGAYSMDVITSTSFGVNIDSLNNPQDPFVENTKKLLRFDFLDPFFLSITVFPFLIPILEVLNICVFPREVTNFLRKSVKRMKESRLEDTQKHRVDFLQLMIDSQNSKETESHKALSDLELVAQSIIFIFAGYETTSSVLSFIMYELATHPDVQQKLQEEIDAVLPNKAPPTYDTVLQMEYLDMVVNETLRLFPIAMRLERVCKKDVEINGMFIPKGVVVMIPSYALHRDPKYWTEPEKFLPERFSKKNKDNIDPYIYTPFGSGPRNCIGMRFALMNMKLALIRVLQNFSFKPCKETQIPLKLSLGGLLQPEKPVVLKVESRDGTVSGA
Sequence of Cytochrome P450 2D6 (P10635 whole entry): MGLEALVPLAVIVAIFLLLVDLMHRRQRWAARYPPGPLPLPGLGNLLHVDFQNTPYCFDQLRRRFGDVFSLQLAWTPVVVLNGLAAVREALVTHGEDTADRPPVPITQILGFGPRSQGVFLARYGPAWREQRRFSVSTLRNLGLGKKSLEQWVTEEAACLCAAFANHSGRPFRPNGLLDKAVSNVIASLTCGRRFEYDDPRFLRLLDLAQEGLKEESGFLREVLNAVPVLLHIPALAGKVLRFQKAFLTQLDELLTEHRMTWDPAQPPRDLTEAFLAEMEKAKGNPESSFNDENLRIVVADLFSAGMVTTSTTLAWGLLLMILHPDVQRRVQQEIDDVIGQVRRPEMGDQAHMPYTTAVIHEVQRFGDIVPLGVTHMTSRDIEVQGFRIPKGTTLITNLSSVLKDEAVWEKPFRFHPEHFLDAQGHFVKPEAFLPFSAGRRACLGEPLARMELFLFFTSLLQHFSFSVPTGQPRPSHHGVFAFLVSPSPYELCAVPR

SMILES	microsomal CLint at 1 µM [2] [µL/min/mg]	solubility thermodynamic [3] [µM]	Papp A→B at 10 µM [4] [×10⁻⁶ cm/s]	Kp [5]	Emax [6] [%]	EC50 [7] [nM]	Ki [8] [nM]	further results
Cn1c2c(c3cc(C(=O)NCCCC(=O)NC4CC4)ccc31)CC(C1CCOCC1)CC2 (stereo unspecified)	47	1 (≈ 0.438 µg/mL)						IC50 [1]: > 31000 nM
CNC(=O)CC[C@@H](CO)N(C)C(=O)c1ccc2c(c1)c1c(n2C)CC[C@@H](C2CCOCC2)C1	15	> 3000	0.15	< 0.02	124			IC50 [1]: > 33000 nM
CCN(CC(=O)NC1CC1)C(=O)c1ccc2c(c1)c1c(n2C)CC[C@H](C2CCOCC2)C1		49 (≈ 21.4 µg/mL)			106	24.2	17.3	
CCN(CCCC(=O)NCCO)C(=O)c1ccc2c(c1)c1c(n2C)CC[C@@H](C2CCOCC2)C1	38	760 (≈ 357 µg/mL)		< 0.02	113			IC50 [1]: > 33000 nM
CN(CC(=O)NC1CC1)C(=O)c1ccc2c(c1)c1c(n2C)CC[C@@H](C2CCOCC2)C1	30	86 (≈ 36.4 µg/mL)	27	0.024	116	39.9	24.5	Ki [9]: 21.5 nM
CN(CCCC(=O)NCCO)C(=O)c1ccc2c(c1)c1c(n2C)CC[C@@H](C2CCOCC2)C1	17	2490 (≈ 1130 µg/mL)			120			
CNC(=O)CCCN(C)C(=O)c1ccc2c(c1)c1c(n2C)CC[C@H](C2CCOCC2)C1	31	1070 (≈ 455 µg/mL)					576	
CN(CCCC(=O)NCCF)C(=O)c1ccc2c(c1)c1c(n2C)CC[C@@H](C2CCOCC2)C1	50	470 (≈ 215 µg/mL)		0.02	108	12.9		
CN(CCCC(=O)NC1COC1)C(=O)c1ccc2c(c1)c1c(n2C)CC[C@@H](C2CCOCC2)C1	29	1670 (≈ 781 µg/mL)		0.019	116	43.7		
CCN(CC(=O)NC1CC1)C(=O)c1ccc2c(c1)c1c(n2C)CC[C@@H](C2CCOCC2)C1	36	30 (≈ 13.1 µg/mL)	23	0.09	106	1.9	4.2	
CCN(CCCC(=O)NC1CC1)C(=O)c1ccc2c(c1)c1c(n2C)CCC(C2CCOCC2)C1 (stereo unspecified)	143	224 (≈ 104 µg/mL)			114	2.9		
CNC(=O)CCCN(C)C(=O)c1ccc2c(c1)c1c(n2C)CC[C@@H](C2CCOCC2)C1	26	1120 (≈ 478 µg/mL)	12	0.02	116	51.4	29.3	fraction unbound [10]: 0.021; Tmax [11]: 2.2 h; concentration [12]: 6.9 µM; Activity [13]: Dose-dependent effect; clearance [14]: 2.8 mL/min/kg; concentration [15]: 9.1 µM; Drug uptake [16]: Not Active; half-life [17]: 2.4 h; Cmax [18]: 6.3 µM; Vd [19]: 0.3 L/kg; INH [20]: > 20 µM; concentration [21]: 50.7 µM; bioavailability [22]: 100%; INH [23]: > 20 µM; Ki [9]: 15.5 nM; INH [24]: > 20 µM; microsomal CLint [25]: 61 µL/min/mg; IC50 [26]: 7000 nM; INH [27]: > 20 µM
Cc1c(C(=O)c2cccc3ccccc23)c2cccc3c2n1[C@H](CN1CCOCC1)CO3 [WIN-552122]		2 (≈ 0.853 µg/mL)		2.3				
